Measured values reported in ChEMBL document CHEMBL4321796, “Proteolysis Targeting Chimeras for the Selective Degradation of Mcl-1/Bcl-2 Derived from Nonselective Target Binding Ligands” (J Med Chem, 2019).
The source made the active and inactive calls. The rule behind the calls is not given here.

Experiments:
[1] = biological target: Apoptosis regulator Bcl-2 (Homo sapiens, UniProt P10415); test: Inhibition of biotinylated Bim peptide (81 to 106 residues) binding to His-tagged human Bcl-2 expressed in Escherichia coli BL21 (DE3) cells preincubated for 1 hr followed by biotinylated Bim peptide addition measured after 2 hrs by ELISA
Sequence of Apoptosis regulator Bcl-2 (P10415 whole entry, the tested form may be a part): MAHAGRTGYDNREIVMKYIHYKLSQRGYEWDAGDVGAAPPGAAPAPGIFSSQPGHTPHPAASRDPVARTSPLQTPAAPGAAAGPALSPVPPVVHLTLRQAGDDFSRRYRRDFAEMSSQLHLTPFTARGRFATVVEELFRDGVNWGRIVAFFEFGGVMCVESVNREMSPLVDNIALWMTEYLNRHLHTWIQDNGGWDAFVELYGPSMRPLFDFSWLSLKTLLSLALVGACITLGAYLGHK
Outline: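 Inhibitor serially diluted (100–0.1 µM) from 10 mM DMSO stock, preincubated 1 h with 200 nM His-tagged protein in PBS (final DMSO 4%), then added 2 h to streptavidin plates holding biotin-Bim (plated at 0.09 mg/mL). Incubations at 4 °C. Detection with HRP anti-His, TMB 30 min, H2SO4 stop, A450. IC50 averaged from three independent experiments, with SD.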

[2] = biological target: T1, Protein cereblon/Induced myeloid leukemia cell differentiation protein Mcl-1 (Homo sapiens, UniProt Q07820+Q96SW2); test: Induction of CRBN-mediated Mcl-1 degradation in human HeLa cells assessed as relative abundance at 1 uM after 12 hrs by Western blot analysis (reference value: 1); type: cell-based
T1 sequence (Q07820 whole entry, looked up): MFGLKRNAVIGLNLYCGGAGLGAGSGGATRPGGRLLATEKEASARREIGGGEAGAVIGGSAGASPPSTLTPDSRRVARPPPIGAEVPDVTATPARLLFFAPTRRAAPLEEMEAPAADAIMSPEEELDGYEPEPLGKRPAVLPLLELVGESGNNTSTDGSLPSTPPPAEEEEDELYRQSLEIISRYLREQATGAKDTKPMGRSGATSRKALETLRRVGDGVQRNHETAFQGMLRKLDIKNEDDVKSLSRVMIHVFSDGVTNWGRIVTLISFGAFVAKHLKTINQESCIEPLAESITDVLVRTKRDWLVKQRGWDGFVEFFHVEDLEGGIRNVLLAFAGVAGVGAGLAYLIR
T1 sequence (Q96SW2 whole entry, looked up): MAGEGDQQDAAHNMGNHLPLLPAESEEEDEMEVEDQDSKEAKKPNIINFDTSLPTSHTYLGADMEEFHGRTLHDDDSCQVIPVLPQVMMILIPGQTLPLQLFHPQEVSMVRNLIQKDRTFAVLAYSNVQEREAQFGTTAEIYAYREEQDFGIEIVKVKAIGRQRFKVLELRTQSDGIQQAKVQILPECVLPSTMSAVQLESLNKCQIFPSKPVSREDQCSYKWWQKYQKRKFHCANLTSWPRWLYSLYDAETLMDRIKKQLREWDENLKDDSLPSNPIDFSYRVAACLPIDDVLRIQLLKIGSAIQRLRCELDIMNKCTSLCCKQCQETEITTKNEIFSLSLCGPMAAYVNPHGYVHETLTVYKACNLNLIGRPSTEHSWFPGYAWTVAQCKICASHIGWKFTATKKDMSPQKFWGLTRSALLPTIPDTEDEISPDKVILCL

[3] = biological target: T1, Protein cereblon/Induced myeloid leukemia cell differentiation protein Mcl-1; test: Induction of CRBN-mediated Mcl-1 degradation in human HeLa cells assessed as relative abundance at 0.1 uM after 12 hrs by Western blot analysis (reference value: 1); type: cell-based
[4] = biological target: T1, Protein cereblon/Induced myeloid leukemia cell differentiation protein Mcl-1; test: Induction of CRBN-mediated Mcl-1 degradation in human HeLa cells assessed as relative abundance at 3 uM after 12 hrs by Western blot analysis (reference value: 1); type: cell-based
[5] = biological target: T1, Protein cereblon/Induced myeloid leukemia cell differentiation protein Mcl-1; test: Induction of CRBN-mediated Mcl-1 degradation in human HeLa cells assessed as relative abundance at 10 uM measured at 2 hrs by Western blot analysis (reference value: 1); type: cell-based
Outline: (§1)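 HeLa cells in DMEM with 10% FBS, exposed to 10 µM compound over a 0–24 h time course. Mcl-1 and Bcl-2 detected by immunoblot (NP-40 lysis, BCA-equalized SDS-PAGE, PVDF, ECL) and quantified relative to DMSO control; mean ± s.d., n=3 independent samples.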

[6] = biological target: T1, Protein cereblon/Induced myeloid leukemia cell differentiation protein Mcl-1; test: Induction of CRBN-mediated Mcl-1 degradation in human HeLa cells assessed as relative abundance at 10 uM measured at 16 hrs by Western blot analysis (reference value: 1); type: cell-based; outline: as §1
[7] = biological target: T2, Protein cereblon/Apoptosis regulator Bcl-2 (Homo sapiens, UniProt P10415+Q96SW2); test: Induction of CRBN-mediated Bcl-2 degradation in human HeLa cells assessed as relative abundance at 10 uM measured at 4 hrs by Western blot analysis (reference value: 1); type: cell-based; outline: as §1
T2 sequence (P10415 whole entry, looked up): as the sequence (P10415 whole entry, the tested form may be a part) above
T2 sequence (Q96SW2 whole entry, looked up): as the sequence (Q96SW2 whole entry, looked up) above

[8] = biological target: T1, Protein cereblon/Induced myeloid leukemia cell differentiation protein Mcl-1; test: Induction of CRBN-mediated Mcl-1 degradation in human HeLa cells at 10 uM measured at 12 hrs by Western blot analysis relative to control; type: cell-based; outline: as §1
[9] = biological target: T1, Protein cereblon/Induced myeloid leukemia cell differentiation protein Mcl-1; test: Induction of CRBN-mediated Mcl-1 degradation in human K562 cells incubated for 12 hrs by Western blot analysis; type: cell-based
Outline: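 K562 cells kept in RPMI1640 with 10% FBS at 37 °C, 5% CO2. After compound treatment, cells lysed in NP-40 buffer with protease inhibitors. Equal protein run on SDS-PAGE, then immunoblotted; protein levels quantified from the blots.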

[10] = biological target: T1, Protein cereblon/Induced myeloid leukemia cell differentiation protein Mcl-1; test: Induction of CRBN-mediated Mcl-1 degradation in human HeLa cells at 10 uM pretreated with proteasome inhibitor MG-132 followed by compound addition by Western blot analysis; type: cell-based
[11] = biological target: T1, Protein cereblon/Induced myeloid leukemia cell differentiation protein Mcl-1; test: Protac activity at CRBN/Mcl-1 in human HeLa cell lysates assessed as ternary complex formation by Western blot analysis based pull-down assay; type: subcellular; details: Lysate
Outline: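 HeLa lysate (25×10^6 cells, 1% Triton X-100 IP buffer), 1 mg total protein, incubated overnight with 1 µg CRBN antibody across a compound concentration gradient. Capture on protein A+G agarose, three Triton washes, boiled in loading buffer. Mcl-1, Bcl-2 and CRBN detected by immunoblotting. n=3 independent samples.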

NCI-H23 = test: Cytotoxicity against human H23 cells assessed as effect on PARP cleavage at 0.3 to 10 uM incubated for 12 hrs by Western blot analysis; type: functional, cell-based
Outline: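 H23 cells grown in RPMI1640 with 10% FBS at 37°C, 5% CO2, treated 12 h over a concentration gradient. Mcl-1 and PARP cleavage read by immunoblot: NP-40 lysis buffer with protease inhibitors, BCA-normalized SDS-PAGE, PVDF, ECL detection; n=3 independent samples.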

[12] = biological target: T2, Protein cereblon/Apoptosis regulator Bcl-2; test: Induction of CRBN-mediated Bcl-2 degradation in human HeLa cells assessed as reduction in Bcl-2 level at 10 uM after 12 hrs by Western blot analysis; type: cell-based

## O=C(CCCCC(=O)NCCN1C(=O)c2cccc3c(Sc4ccc(Br)cc4)ccc(c23)C1=O)NCCCCCCNc1cccc2c1C(=O)N(C1CCC(=O)NC1=O)C2=O (stereo not drawn)
[1]
  IC50: 540 nM
[2]
  fold change (FC): 0.3
[3]
  fold change (FC): 1.1
[4]
  fold change (FC): 0.1
[5]
  fold change (FC): 1.1
[6]
  fold change (FC): 0.4
[7]
  fold change (FC): 1.1
[8]
  Activity: 80%
[9]
  Activity: Active
[10]
  Activity: inactive
[11]
  Activity: Dose-dependent effect
NCI-H23
  Activity: Active
[12]
  Activity: inactive
